# Test results: ChEMBL document CHEMBL4689842, “EUbOPEN Chemogenomics Library wave 1” (2021)
# Several values for one entry are separate records, joined by “and”; a condition that tells them apart may be missing. Identical values can stand only once.
# Experiments:
# [1] = tested on: Fibroblast; assay: Incucyte cell viability with human fibroblast; format: toxicity, cell-based; conditions: 10 µM, compound concentration 10 uM; note: filed as whole numbers so only -1 and 0 and 1 occur
# [2] = tested on: HEK-293T; assay: Multiplex assay against HEK293T; format: toxicity, cell-based; conditions: human;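 for Population Tubulin-Different-Phenotype (%): share of the cells with healthy nuclei that show this phenotype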
# How it was run: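 On a CQ1 microscope at 37°C and 5% CO2, live cells were imaged after compound addition. They had been stained at seeding with Hoechst33342, BioTracker Green Microtubule Cytoskeleton Dye, MitoTracker Red and Annexin V Alexa Fluor 680. CellPathfinder machine-learning gating assigned cells to Hoechst high-intensity objects or normal cells, normal cells to healthy, pyknosed or fragmented nuclei, and pyknosed cells to mitotic or apoptotic. Tubulin, mitochondrial-mass and membrane-permeability phenotypes are per cents of healthy-nucleus cells.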
# [3] = 12 h, 1 µM, compound concentration 1 uM, replicate 1
# [4] = 12 h, 1 µM, compound concentration 1 uM, replicate 2
# [5] = 12 h, 10 µM, compound concentration 10 uM, replicate 1
# [6] = 12 h, 10 µM, compound concentration 10 uM, replicate 2
# [7] = 24 h, 1 µM, compound concentration 1 uM, replicate 1
# [8] = 24 h, 1 µM, compound concentration 1 uM, replicate 2
# [9] = 24 h, 10 µM, compound concentration 10 uM, replicate 1
# [10] = 24 h, 10 µM, compound concentration 10 uM, replicate 2
# [11] = 48 h, 1 µM, compound concentration 1 uM, replicate 1
# [12] = 48 h, 1 µM, compound concentration 1 uM, replicate 2
# [13] = 48 h, 10 µM, compound concentration 10 uM, replicate 1
# [14] = 48 h, 10 µM, compound concentration 10 uM, replicate 2
smiles,measurement,setting,value
CS(=O)(=O)N1CCCC(NC(=O)[C@H](CCC2CCCCC2)NC(=O)c2ccc(CNC(=O)c3cnc4ccccn34)cc2)C1 (some centres undefined) [SR-302],Growth Rate,"[1]; 0 h, replicate number 1, timepoint 0 hours",0
same,Growth Rate,"[1]; 6 h, replicate number 1, timepoint 6 hours",1
same,Growth Rate,"[1]; 12 h, replicate number 1, timepoint 12 hours",0
same,Growth Rate,"[1]; 18 h, replicate number 1, timepoint 18 hours",0
same,Growth Rate,"[1]; 24 h, replicate number 1, timepoint 24 hours",0
same,Population Apoptotic (%),[2]; [3],40% [middle of 4 runs]
same,Population Fragmented Nuclei (%),[2]; [3],13% [middle of 4 runs]
same,Population Hoechst High Intensity Objects (%),[2]; [3],14% [middle of 4 runs]
same,Population Membrane Permeable-Phenotype (%),[2]; [3],3% and 2%
same,Population Mitotic Cells (%),[2]; [3],65% [middle of 4 runs]
same,Population Normal (%),[2]; [3],86% and 85% and 81%
same,Total Cell Count,[2]; [3],519 [middle of 4 runs]
same,Population Apoptotic (%),[2]; [4],17% [middle of 4 runs]
same,Population Fragmented Nuclei (%),[2]; [4],8% and 5%
same,Population Healthy Nuclei (%),[2]; [4],48% [middle of 4 runs]
same,Population Hoechst High Intensity Objects (%),[2]; [4],6% and 3% and 2%
same,Population Mitotic Cells (%),[2]; [4],88% [middle of 4 runs]
same,Population Normal (%),[2]; [4],93% and 96% and 97%
same,Population Apoptotic (%),[2]; [5],65% [middle of 4 runs]
same,Population Fragmented Nuclei (%),[2]; [5],13% and 12% and 16%
same,Population Hoechst High Intensity Objects (%),[2]; [5],16% [middle of 4 runs]
same,Population Membrane Permeable-Phenotype (%),[2]; [5],7% and 4% and 3%
same,Population Mitotic Cells (%),[2]; [5],35% [middle of 4 runs]
same,Population Normal (%),[2]; [5],85% and 83% and 77% and 86%
same,Total Cell Count,[2]; [5],331 [middle of 4 runs]
same,Population Healthy Nuclei (%),[2]; [6],30% and 36% and 87%
same,Population Membrane Permeable-Phenotype (%),[2]; [6],12% and 8%
same,Population Mitotic Cells (%),[2]; [6],52% [middle of 4 runs]
same,Population Normal (%),[2]; [6],95% and 90% and 94% and 97%
same,Population Tubulin-Different-Phenotype (%),[2]; [6],93% [middle of 4 runs]
same,Population Apoptotic (%),[2]; [7],52% [middle of 4 runs]
same,Population Fragmented Nuclei (%),[2]; [7],13% [middle of 4 runs]
same,Population Hoechst High Intensity Objects (%),[2]; [7],15% and 14% and 24%
same,Population Membrane Permeable-Phenotype (%),[2]; [7],4% and 3% and 2%
same,Population Mitotic Cells (%),[2]; [7],64% [middle of 4 runs]
same,Population Normal (%),[2]; [7],84% and 85% and 75%
same,Population Healthy Nuclei (%),[2]; [8],65% [middle of 4 runs]
same,Population Membrane Permeable-Phenotype (%),[2]; [8],11% and 7% and 5%
same,Population Mitotic Cells (%),[2]; [8],76% and 75% and 93%
same,Population Normal (%),[2]; [8],95% and 97% and 96% and 98%
same,Population Apoptotic (%),[2]; [9],63% and 66% and 26%
same,Population Fragmented Nuclei (%),[2]; [9],18% [middle of 4 runs]
same,Population Hoechst High Intensity Objects (%),[2]; [9],17% [middle of 4 runs]
same,Population Mitotic Cells (%),[2]; [9],36% and 33% and 73%
same,Population Normal (%),[2]; [9],82% and 84% and 81% and 89%
same,Total Cell Count,[2]; [9],335 [middle of 4 runs]
same,Population Fragmented Nuclei (%),[2]; [10],3% and 6%
same,Population Healthy Nuclei (%),[2]; [10],44% and 77% and 50%
same,Population Membrane Permeable-Phenotype (%),[2]; [10],13% and 6% and 5%
same,Population Mitotic Cells (%),[2]; [10],94% and 46% and 37%
same,Population Normal (%),[2]; [10],98% and 97% and 91% and 95%
same,Population Tubulin-Different-Phenotype (%),[2]; [10],56% and 88% and 94%
same,Population Apoptotic (%),[2]; [11],46% and 31% and 58%
same,Population Fragmented Nuclei (%),[2]; [11],25% and 16% and 23%
same,Population Healthy Nuclei (%),[2]; [11],24% and 43% and 23%
same,Population Hoechst High Intensity Objects (%),[2]; [11],11% and 24%
same,Population Membrane Permeable-Phenotype (%),[2]; [11],1% and 0%
same,Population Mitochondria Different-Phenotype (%),[2]; [11],42% and 44% and 58%
same,Population Mitotic Cells (%),[2]; [11],53% and 68% and 41%
same,Population Normal (%),[2]; [11],88% and 76%
same,Population Pyknosed Nuclei (%),[2]; [11],49% and 40% and 53%
same,Population Tubulin-Different-Phenotype (%),[2]; [11],18% and 29% and 41%
same,Total Cell Count,[2]; [11],293 and 638 and 325
same,Population Apoptotic (%),[2]; [12],30% and 16% and 25%
same,Population Fragmented Nuclei (%),[2]; [12],5% and 6% and 7%
same,Population Healthy Nuclei (%),[2]; [12],81% and 84% and 82%
same,Population Hoechst High Intensity Objects (%),[2]; [12],5% and 4%
same,Population Membrane Permeable-Phenotype (%),[2]; [12],3%
same,Population Mitochondria Different-Phenotype (%),[2]; [12],9% and 8% and 10%
same,Population Mitotic Cells (%),[2]; [12],69% and 83% and 74%
same,Population Normal (%),[2]; [12],94% and 95%
same,Population Pyknosed Nuclei (%),[2]; [12],12% and 9% and 10%
same,Population Tubulin-Different-Phenotype (%),[2]; [12],16% and 27%
same,Total Cell Count,[2]; [12],344 and 689 and 583
same,Population Apoptotic (%),[2]; [13],64% and 65% and 62%
same,Population Fragmented Nuclei (%),[2]; [13],23% and 21% and 33%
same,Population Healthy Nuclei (%),[2]; [13],18% and 20% and 19%
same,Population Hoechst High Intensity Objects (%),[2]; [13],22% and 18%
same,Population Membrane Permeable-Phenotype (%),[2]; [13],3% and 0%
same,Population Mitochondria Different-Phenotype (%),[2]; [13],90% and 100% and 97%
same,Population Mitotic Cells (%),[2]; [13],35% and 34% and 37%
same,Population Normal (%),[2]; [13],77% and 81%
same,Population Pyknosed Nuclei (%),[2]; [13],58% and 57% and 47%
same,Population Tubulin-Different-Phenotype (%),[2]; [13],96% and 95%
same,Total Cell Count,[2]; [13],360 and 347 and 256
same,Population Apoptotic (%),[2]; [14],61% and 73% and 52%
same,Population Fragmented Nuclei (%),[2]; [14],4% and 5% and 8%
same,Population Healthy Nuclei (%),[2]; [14],69% and 75% and 71%
same,Population Membrane Permeable-Phenotype (%),[2]; [14],1%
same,Population Mitochondria Different-Phenotype (%),[2]; [14],89% and 83%
same,Population Mitotic Cells (%),[2]; [14],38% and 26% and 47%
same,Population Normal (%),[2]; [14],97% and 95% and 92%
same,Population Pyknosed Nuclei (%),[2]; [14],26% and 19%
same,Total Cell Count,[2]; [14],310 and 372 and 210
